Source: paper PMC6543826 (Bioorganic chemistry, 2018)
Values joined by “and” are separate entries in the source; they are usually repeats but may differ in a detail not shown here. Equal values may be shown once.

What was measured:
SF-268 = assay: cells; type: cell-based; conditions: for Growth percent (G%): SF-268, 10^−5 M, 48 h
A375 cells [1] = assay: anchorage dependent colony formation assay; type: cell-based, human; conditions: A375, 10–14 days
Method in brief: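 1000 A375 cells per 60 mm plate adhered for 24 h, then were treated with various test compound doses for 10–14 days. Plates were PBS-washed and fixed in 4% paraformaldehyde (15 min, room temperature). They were stained with 0.2% crystal violet in 20% methanol for 10 min, water-washed and imaged under microscope.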

[2] = tested on: cleaved PARP in A375 cells; assay: PARP cleavage western blot; type: cell-based, human; conditions: 12 h exposure
Method in brief: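 A375 cells (1,000,000 per well) were seeded 24 h, then exposed to several test compound doses for 12 h before lysis in buffer with protease/phosphatase inhibitors. Protein was measured by Bradford. 60 μg lysate was run on 10% SDS-PAGE and blotted to PVDF. Blots were probed for PARP and cleaved PARP, with vinculin as loading control. Done twice.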

HOP-92 = assay: cells; type: cell-based; conditions: for Growth percent (G%): HOP-92, 10^−5 M, 48 h
OVCAR-8 = assay: cells; type: cell-based; conditions: for Growth percent (G%): OVCAR-8, 10^−5 M, 48 h
HL-60 (TB) = assay: cells; type: cell-based; conditions: for Growth percent (G%): HL-60(TB), 10^−5 M, 48 h
DU-145 = assay: cells; type: cell-based; conditions: for Growth percent (G%): DU-145, 10^−5 M, 48 h
[3] = tested on: ERK substrates (p90RSK and ELK) phosphorylation in A375 cells; assay: western blotting of MAPK pathway phosphorylation in A375 cells after EGF; type: cell-based, human; conditions: for phosphorylation of ERK substrates (p90RSK and ELK), in words: A375, 0.5–25 μM, EGF stimulation; for concentration enough to inhibit ELK phosphorylation / concentration enough to inhibit p-90RSK phosphorylation: A375, 12 h, then EGF 100 nM; for effect on ERK or MKK½ phosphorylation or the JNK pathway: A375, EGF stimulation
Method in brief: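 A375 cells (1,000,000 per well) were seeded 24 h, then treated with DMSO or test compound (0.5–25 μM) in serum-free medium for 4 or 12 h. Cells were stimulated with 100 nM EGF for 10–15 min, lysed, and 60 μg lysate was blotted. Probes: phospho-p90RSK (Thr573), RSK, phospho-Elk-1 (Ser383), phospho- and total ERK1/2, phospho-JNK (Thr183/Tyr185). Done twice.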

SW-620 = assay: cells; type: cell-based; conditions: for Growth percent (G%): SW-620, 10^−5 M, 48 h
HT29 = assay: cells; type: cell-based; conditions: for Growth percent (G%): HT29, 10^−5 M, 48 h
[4] = tested on: caspase 3/7 in A375 cells; assay: IncuCyte Caspase 3/7 apoptosis assay; type: cell-based, human; conditions: doses of 3.7 and 33.3 μM, after 48 and 72 h
Method in brief: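 2000 A375 cells per well adhered for 24 h, then received test compound doses plus a constant concentration of IncuCyte Caspase-3/7 reagent. Cells were imaged on IncuCyte ZOOM (10× objective) at set time points, and stained cells were counted. Apoptotic cell number was normalized to percentage area confluence at the final time point.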

[5] = tested on: BRAF-mutant A375 melanoma cells; assay: A375 cell viability, MTS assay; type: cell-based; conditions: Homo sapiens, A-375, 72 h, read-out: A375 Cell Viability IC50
Method in brief: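 A375 cells were kept in RPMI with 10% heat-inactivated FBS, Glutamax and penicillin/streptomycin at 37 °C in 5% CO2. 2000 cells per well were treated with a range of test compound doses for 72 h. Viability was read by MTS assay. Run in triplicate.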

[6] = tested on: NCI-60 panel of tumor cell lines; conditions: for Average G%: average over tested NCI-60 cell lines, 10^−5 M (10 μM), 48 h
HCT-116 = assay: cells; type: cell-based; conditions: for Growth percent (G%): HCT-116, 10^−5 M, 48 h
NCI-H522 = assay: cells; type: cell-based; conditions: for Growth percent (G%): NCI-H522, 10^−5 M, 48 h
NCI-H322M = assay: cells; type: cell-based; conditions: for Growth percent (G%): 10^−5 M, 48 h
A375 cells [7] = assay: IncuCyte real time proliferation assay; type: cell-based, human; conditions: imaged every 1 h for 90 h
Method in brief: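 Real-time growth: 2000 A375 cells per well adhered for 24 h, then were treated with a range of test compound doses. Phase images were taken on IncuCyte ZOOM (10× objective) every 1 h for 90 h in total. Growth confluence was estimated from the images and plotted.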

SK-MEL-2 = assay: cells; type: cell-based; conditions: for Growth percent (G%): SK-MEL-2, 10^−5 M, 48 h
PC-3 = assay: cells; type: cell-based; conditions: for Growth percent (G%): PC-3, 10^−5 M, 48 h
OVCAR-4 = assay: cells; type: cell-based; conditions: for Growth percent (G%): OVCAR-4, 10^−5 M, 48 h
ERK1 = ERK1 (Homo sapiens, UniProt P27361); assay: in vitro radioactive kinase assay, Ets-1 phosphorylation by ERK1; type: biochemical; conditions: ERK1 IC50, 100 μM ATP, 10 μM Ets-1
Method in brief: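 Radiometric assay at 28–30 °C in 25 mM HEPES pH 7.5, 50 mM KCl, 0.1 mM EDTA/EGTA, 2 mM DTT, 11 mM MgCl2, 10 μg mL−1 BSA and 5% DMSO (final). 2 nM activated ERK1 was used with 10 μM His-Ets-1 (1–138). Reactions were started with [γ-32P]ATP (10 or 100 μM). IC50 came from fitting rate versus inhibitor concentration to a hyperbolic decay equation.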

U251 = assay: cells; type: cell-based; conditions: for Growth percent (G%): U251, 10^−5 M, 48 h
HOP-62 = assay: cells; type: cell-based; conditions: for Growth percent (G%): HOP-62, 10^−5 M, 48 h
LOX IMVI = assay: cells; type: cell-based; conditions: for Growth percent (G%): 10^−5 M, 48 h
T-47D = assay: cells; type: cell-based; conditions: for Growth percent (G%): 10^−5 M, 48 h

ERK1, sequence (P27361 whole entry, species assumed): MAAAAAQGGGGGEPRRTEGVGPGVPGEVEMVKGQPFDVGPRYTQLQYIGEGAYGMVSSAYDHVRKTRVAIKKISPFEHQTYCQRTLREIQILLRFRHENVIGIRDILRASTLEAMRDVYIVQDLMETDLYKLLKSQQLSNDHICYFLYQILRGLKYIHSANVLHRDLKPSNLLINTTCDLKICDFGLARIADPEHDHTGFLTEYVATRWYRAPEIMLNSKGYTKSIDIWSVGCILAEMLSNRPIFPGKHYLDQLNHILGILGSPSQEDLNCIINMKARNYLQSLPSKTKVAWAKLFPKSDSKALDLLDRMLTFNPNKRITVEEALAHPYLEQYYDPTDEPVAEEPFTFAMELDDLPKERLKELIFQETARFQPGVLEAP

O=C1c2ccccc2C(=O)c2c1oc1c2c(=O)[nH]c2ccc(Cl)cc21 [3b, 2-Chloronaphtho[2′,3′:4,5]furo[3,2-c]quinoline-6,7,12(5H)-trione]
GI50 (SF-268; Homo sapiens, SF-268): 0.46 µM | CC50 (SF-268; Homo sapiens, SF-268, read-out: LC50): 49 µM | Growth percent (G%) (SF-268): −31.69% | TGI (SF-268; SF-268, five-dose): 3.98 µM | concentration at which inhibition of colony forming ability starts (A375 cells [1]): 10 µM | level of cleaved PARP in A375 [2]: elevated level | Growth percent (G%) (HOP-92): −37.24% | TGI (HOP-92; HOP-92, five-dose): 0.39 µM | GI50 (HOP-92; Homo sapiens, HOP-92): 0.15 µM | CC50 (HOP-92; Homo sapiens, HOP-92, read-out: LC50): 1 µM | GI50 (OVCAR-8; Homo sapiens, OVCAR-8): 0.39 µM | CC50 (OVCAR-8; Homo sapiens, OVCAR-8, read-out: LC50): 30.2 µM | Growth percent (G%) (OVCAR-8): −27.45% | TGI (OVCAR-8; OVCAR-8, five-dose): 2.29 µM | Growth percent (G%) (HL-60 (TB)): 94.52% | TGI (HL-60 (TB); HL-60 (TB), five-dose): 5.25 µM | GI50 (HL-60 (TB); Homo sapiens, HL-60): 1.7 µM | CC50 (HL-60 (TB); Homo sapiens, HL-60, read-out: LC50): 34.8 µM | Growth percent (G%) (DU-145): −45.39% | TGI (DU-145; DU-145, five-dose): 0.78 µM | GI50 (DU-145; Homo sapiens, DU-145): 0.28 µM | CC50 (DU-145; Homo sapiens, DU-145, read-out: LC50): 12.3 µM | phosphorylation of ERK substrates (p90RSK and ELK), in words [3]: dose-dependent inhibition | concentration enough to inhibit ELK phosphorylation [3]: 10 µM | concentration enough to inhibit p-90RSK phosphorylation [3]: 25 µM | effect on ERK or MKK½ phosphorylation or the JNK pathway [3]: no effect | GI50 (SW-620; Homo sapiens, SW-620): 0.33 µM | CC50 (SW-620; Homo sapiens, SW-620, read-out: LC50): 7.59 µM | Growth percent (G%) (SW-620): −53.04% | TGI (SW-620; SW-620, five-dose): 1.00 µM | Growth percent (G%) (HT29): 66.37% | TGI (HT29; HT29, five-dose): 12.88 µM | GI50 (HT29; Homo sapiens, HT-29): 3.72 µM | CC50 (HT29; Homo sapiens, HT-29, read-out: LC50): 39.8 µM | caspase 3/7 activity in A375 [4]: activation of caspase 3/7 | IC50 [5]: 3.7 ± 0.6 µM | Average G% [6]: −4.7% and −4.5% and −4.69% | TGI values, range over all cell lines ([6]; five-dose): 0.35 to 27.54 µM | TGI, average ([6]; five-dose): 1.02 µM | Growth percent (G%) (HCT-116): −12.24% | TGI (HCT-116; HCT-116, five-dose): 1.10 µM | GI50 (HCT-116; Homo sapiens, HCT-116): 0.31 µM | CC50 (HCT-116; Homo sapiens, HCT-116, read-out: LC50): 4.57 µM | GI50 (NCI-H522; Homo sapiens, NCI-H522): 0.32 µM | CC50 (NCI-H522; Homo sapiens, NCI-H522, read-out: LC50): 8.13 µM | Growth percent (G%) (NCI-H522): −16.76% | TGI (NCI-H522; NCI-H522, five-dose): 1.38 µM | Growth percent (G%) (NCI-H322M): 13.98% | GI50 (NCI-H322M; Homo sapiens): 0.32 µM | CC50 (NCI-H322M; Homo sapiens, read-out: LC50): 7.24 µM | TGI (NCI-H322M; five-dose): 1.45 µM | A375 real time proliferation (growth confluence), in words (A375 cells [7]): dose-dependent inhibition | GI50 (SK-MEL-2; Homo sapiens, SK-MEL-2): 1.74 µM | CC50 (SK-MEL-2; Homo sapiens, SK-MEL-2, read-out: LC50): 19.9 µM | Growth percent (G%) (SK-MEL-2): 31.83% | TGI (SK-MEL-2; SK-MEL-2, five-dose): 5.13 µM | GI50 (PC-3; Homo sapiens, PC-3): 0.18 µM | CC50 (PC-3; Homo sapiens, PC-3, read-out: LC50): 1.58 µM | Growth percent (G%) (PC-3): −33.26% | TGI (PC-3; PC-3, five-dose): 0.46 µM | GI50 (OVCAR-4; Homo sapiens, OVCAR-4): 0.17 µM | CC50 (OVCAR-4; Homo sapiens, OVCAR-4, read-out: LC50): 1.51 µM | Growth percent (G%) (OVCAR-4): −42.04% | TGI (OVCAR-4; OVCAR-4, five-dose): 0.45 µM | IC50 (ERK1): 0.5 ± 0.09 µM | GI50 (U251; Homo sapiens, U-251): 0.27 µM | CC50 (U251; Homo sapiens, U-251, read-out: LC50): 2.82 µM | Growth percent (G%) (U251): −77.55% | TGI (U251; U251, five-dose): 0.76 µM | Growth percent (G%) (HOP-62): −38.70% | TGI (HOP-62; HOP-62, five-dose): 0.65 µM | GI50 (HOP-62; Homo sapiens, HOP-62): 0.2 µM | CC50 (HOP-62; Homo sapiens, HOP-62, read-out: LC50): 3.24 µM | Growth percent (G%) (LOX IMVI): 11.13% | GI50 (LOX IMVI; Homo sapiens): 0.32 µM | CC50 (LOX IMVI; Homo sapiens, read-out: LC50): 3.98 µM | TGI (LOX IMVI; five-dose): 1.32 µM | GI50 (T-47D; Homo sapiens, T47D): 0.26 µM | CC50 (T-47D; Homo sapiens, T47D, read-out: LC50): 5.13 µM | Growth percent (G%) (T-47D; T-47D): −58.11% | TGI (T-47D; T-47D, five-dose): 0.98 µM

O=C1C(Cl)=C(c2c(O)c3c(=O)n(-c4ccccc4)c4ccccc4c3oc2=O)C(=O)c2ccccc21 [compound 6, 3-(3-Chloro-1,4-dioxo-1,4-dihydronaphthalen-2-yl)-4-hydroxy-6-phenyl-2H-pyrano[3,2-c]quinoline-2,5(6H)-dione]
Growth percent (G%) (SF-268): 34.32% | concentration at which inhibition of colony forming ability starts (A375 cells [1]): 2.5 µM | level of cleaved PARP in A375 [2]: elevated level | Growth percent (G%) (HOP-92): 80.01% | Growth percent (G%) (OVCAR-8): 48.24% | Growth percent (G%) (HL-60 (TB)): 7.05% | Growth percent (G%) (DU-145): 34.21% | phosphorylation of ERK substrates (p90RSK and ELK), in words [3]: dose-dependent inhibition | concentration enough to inhibit ELK phosphorylation [3]: 2.5 µM | concentration enough to inhibit p-90RSK phosphorylation [3]: 10 µM | effect on ERK or MKK½ phosphorylation or the JNK pathway [3]: no effect | Growth percent (G%) (SW-620): 18.61% | Growth percent (G%) (HT29): 84.18% | caspase 3/7 activity in A375 [4]: activation of caspase 3/7 | IC50 [5]: 0.13 ± 0.03 µM | NCI Cytotoxicity Screening Average G% ([6]; Table 4, 10 μM one-dose screen): 35% | Average G% [6]: 35.49% | Growth percent (G%) (HCT-116): 41.72% | Growth percent (G%) (NCI-H522): 19.42% | Growth percent (G%) (NCI-H322M): 63.53% | A375 real time proliferation (growth confluence), in words (A375 cells [7]): dose-dependent inhibition | Growth percent (G%) (SK-MEL-2): 23.06% | Growth percent (G%) (PC-3): 49.16% | Growth percent (G%) (OVCAR-4): 18.80% | IC50 (ERK1): 0.19 ± 0.01 µM | Growth percent (G%) (U251): 21.15% | Growth percent (G%) (HOP-62): 36.07% | Growth percent (G%) (LOX IMVI): 42.99% | Growth percent (G%) (T-47D; T-47D): 4.47%
